From PubChem
TRAIL sens C8 = caspase-8 TRAIL sensitization | NB7+C8 cells + TRAIL, ATPlite viability luminescence | inhibition (viability loss, TRAIL sensitization), % at 10 µM | 360,000 compounds, 1% hits | AID 624354;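 active means compounds causing at least 50% loss of cell viability in the single-dose screen, relative to plate controls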
PPC-1+TRAIL kill = compounds killing PPC-1 cancer cells with TRAIL present (potentiator screen, no TRAIL-free arm); PPC-1 cells + TRAIL, ATPLite viability luminescence; 220,000 compounds, 0.41% hits; cell killing (% activity), % at 4 µM or 5 µM;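 active means cell killing above 50% in the first pass at 4 µM, then a duplicate retest at 5 µM averaging 50% or more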;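 further: plate controls were cells with TRAIL plus DMSO for no effect and medium-only wells lacking cells for full effect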
FLuc inhib CS = Photinus pyralis luciferase inhibition counter-screen; P08659; ATPLite firefly luciferase biochemical luminescence, 10 min; inhibition, % at 10 µM; 200,000 compounds, 1.5% hits;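 active means inhibition above about 50% when tested at 10 µM, limit read from the data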
Target sequence (P08659 whole entry, looked up): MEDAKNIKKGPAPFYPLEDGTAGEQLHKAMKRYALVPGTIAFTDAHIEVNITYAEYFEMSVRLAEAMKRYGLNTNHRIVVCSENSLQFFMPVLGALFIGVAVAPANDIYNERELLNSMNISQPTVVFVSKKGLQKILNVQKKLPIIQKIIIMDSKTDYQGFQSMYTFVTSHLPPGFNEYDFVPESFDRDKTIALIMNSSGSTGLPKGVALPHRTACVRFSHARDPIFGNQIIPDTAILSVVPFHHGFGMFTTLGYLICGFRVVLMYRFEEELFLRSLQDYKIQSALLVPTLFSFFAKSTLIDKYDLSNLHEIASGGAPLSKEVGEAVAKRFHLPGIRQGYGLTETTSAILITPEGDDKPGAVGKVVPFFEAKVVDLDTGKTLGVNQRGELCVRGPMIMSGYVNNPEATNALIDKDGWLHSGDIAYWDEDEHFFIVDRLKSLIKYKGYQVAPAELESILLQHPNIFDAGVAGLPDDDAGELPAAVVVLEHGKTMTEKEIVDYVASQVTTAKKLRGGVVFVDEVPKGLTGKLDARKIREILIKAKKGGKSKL
FLuc stim CS = affects firefly luciferase, flagging false hits in luciferase stimulation screens. AID 1027. ATPlite luciferase biochemical, luminescence, 10 min; 0 = ATP-free wells, 1 = DMSO control. activation factor at 10 µM. 200,000 tested, under 10 active. P08659;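 active means luciferase activation factor, scaled between plate controls, of at least 2 with compound at 10 µM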
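System: Luciferase/luciferin detection reagent, cell-free biochemical luciferase assay | Medium: PBS buffer for ATP | Dosing: Test compounds dosed from 2 mM stocks in 100% DMSO | Timing: 10 min at ambient temperature | Signal: Luminescence measurement of luciferase light output | Evaluation: Luciferase activation, seen as luminescence increase over controls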
PPC1 cytotox = PPC-1 cell cytotoxicity; shares compounds with PPC-1+TRAIL kill; PPC-1 viability, ATPlite luminescence, overnight; cytotoxicity, % at 5 µM; 1,200 compounds, 50% hits; AID 1447;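 active means reconfirmed compounds whose average cytotoxicity reaches 50% or more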;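 further: 0% = DMSO-treated cells and 100% = wells holding medium but no cells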
* = called active by the depositor; / = no result given. Sampled rows, rich in hits. Any-hit rate of the full collection: about 1.6%.

SMILES	TRAIL sens C8	PPC-1+TRAIL kill	FLuc inhib CS	FLuc stim CS	PPC1 cytotox
On1onc2c3cc(-c4ccccc4)nc3ccc21	3	24	-5	1	18
Cc1ccc2sc(-c3ccc(NC(=O)/C=C\C(=O)O)cc3)nc2c1	39	44	84*	0.2	44
NC(=O)c1ccccc1N/C=C/C(=O)c1ccc(Cl)cc1	88*	84*	94*	0.1	84*
O=C(CN1CCC(NC(=O)c2ccccc2F)CC1)Nc1ccc2c(c1)OCCO2	-5	9	4	1	-9
CCOC(=O)c1cnc(Nc2nc3ccccc3o2)nc1C	88*	81*	91*	0.1	79*
CC(C)(C)c1ccc(/C=N/NC(=O)c2ccccn2)cc1	76*	64*	93*	0.1	61*
COC(=O)/C=C1\SC(=NC(=O)c2ccc(-c3ccccc3)cc2)NC1=O	12	/	/	/	/
CCOc1ccc(-c2nc3ccccc3c(=O)o2)cc1	68*	54*	68*	0.3	56*
CC(=O)Nc1ccc(NC2=C/C(=N/S(=O)(=O)c3cccs3)c3ccccc3C2=O)cc1	84*	73*	14	0.9	74*
CCOc1cc(/C=N/Nc2cc(C)nc(-n3nc(C)cc3C)n2)ccc1O	15	58*	/	/	54*
O=C(CSc1nnc(-c2c[nH]c3ccccc23)o1)N(Cc1ccccc1)c1ccc(F)cc1	-13	15	1	1	/
Cc1nc(Cl)sc1C(=O)Nc1ccc(C(C)(C)C)cc1	20	/	/	/	/
CC(Oc1cccc(Cl)c1)C(=O)Nc1cc(=O)n(C)c(=O)n1C (centres undefined)	-15	2	-10	1.1	-3
CCN(CC)S(=O)(=O)c1cccc(C(=O)Nc2ccccc2C(=O)N2CCOCC2)c1	-9	5	3	1	-4
COc1cc(SC)ccc1C(=O)Nc1ccc(Br)cn1	86*	88*	/	/	88*
O=C(Nc1ccc(-n2nncc2-c2ccco2)cc1)c1cc2ccccc2oc1=O	-4	8	-4	1	/
C/C(=N\OC(=O)c1ccc(F)cc1)c1ccc(F)c(F)c1	-1	11	/	/	/
Cc1ccc2nc(-c3ccc4c(c3)OCCO4)cn2c1	92*	93*	/	/	92*
O=C(Nc1nc2ccc(S(=O)(=O)N3CCCC3)cc2s1)c1cccs1	4	4	-3	1	/
C=CCOc1ccc(C[C@H](N)C(=O)NC[C@H]2O[C@@H](n3cc(C)c(=O)[nH]c3=O)C[C@@H]2O)cc1	7	/	/	/	/
COc1ccc(C(=O)N/N=C(\C)c2cccc(NC(=O)c3ccc(F)cc3)c2)c(OC)c1	39	/	/	/	/
Cc1ccc2oc(/N=C(\N)NC(=O)C(C)(C)C)nc2c1	86*	83*	/	/	83*
NC(=O)c1ccsc1NC(=O)CS(=O)(=O)c1ccc(F)cc1	-18	/	/	/	/
CC(C)NC(=O)C1CCCN(S(=O)(=O)c2cccs2)C1 (centres undefined)	-11	9	2	1	1
COc1ccc(/C=C/C(=O)NC(=S)NNC(=O)Cc2cccs2)cc1	11	12	-1	1	6
SMILES	TRAIL sens C8	PPC-1+TRAIL kill	FLuc inhib CS	FLuc stim CS	PPC1 cytotox
COc1ccc(S(=O)(=O)N2CCC(C(=O)NN3CCCCC3)CC2)cc1	-19	/	/	/	/
CC(=O)NCCCC(=O)NN1C(=S)N(Cc2ccccc2)C(=O)C1CC(=O)Nc1cccc(C)c1 (centres undefined)	9	-12	-1	1	/
c1ccc(Nc2ncnc3c2oc2ccccc23)cc1	18	5	7	0.9	1
CCc1sc(C(=O)N2CCc3ccccc32)cc1C	56*	26	63*	0.4	31
Cc1ccc(NC(=O)c2ccc(NCCN)c([N+](=O)[O-])c2)cc1	18	16	5	0.9	/
COc1ccc(C(=O)Nc2nnc(SCC(=O)Nc3ccc(NC(C)=O)cc3)s2)c(OC)c1	2	/	/	/	/
COCCCNC(=O)c1ccc(S(=O)(=O)c2ccc(Cl)cc2)c(NC(C)=O)c1	10	/	/	/	/
CC(=O)Nc1cccc(-c2nc3ccc(NC(C)=O)cc3s2)c1	48	38	66*	0.3	28
O=C(O)Cc1c[nH]c2ccccc12	-5	/	/	/	/
CCOC(=O)c1nn(-c2ccc3c(c2)CCN3C(C)=O)cc1O	62*	41	61*	0.4	46
COc1cccc(-c2nnc(Nc3nc4c(F)cccc4s3)o2)c1	71*	44	88*	0.1	48
COc1ccc(-c2nc3ccccc3[nH]2)cc1	79*	78*	93*	0.1	77*
Cc1ccc(-c2cn3c(=O)cc(C)[nH]c3n2)cc1	71*	71*	88*	0.1	69*
